The list is not random: actives were taken first. Their share in the collection is about 2.6%.
Vif inh: HIV Vif inhibition; HEK293T cells, Vif self-association by quenched fluorescence, imaging, 24 h; inhibition, % at 7.49 µM; hit rate 0.35% among 340,000; in the data active = inhibition above about 50%, passing the limit was not always enough; inconclusive = no clear call, values can overlap the other calls; inactive = below about 31%
XiGFP reactiv: reactivates the inactive X chromosome in mouse fibroblasts; XiGFP mouse fibroblasts, % GFP-positive cells imaging, 3 d; cells co-treated with 5-aza-dC sensitizer; scaled so ellipticine positive control = 100%; activation, % at 7.58 µM; hit rate 0.055% among 360,000; AID 743238;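 active = mean normalized replicate activation at least 10% and every replicate at or above 10%; inconclusive = only one of the two criteria met; inactive = mean below 10% and not all replicates reach 10%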;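 note: 0% = median of on-plate neutral control wells and 100% = ellipticine 6 µM median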
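System: 68-5-11 XiGFP fibroblast line; Timing: 3 days compound exposure; Compound dosing: one concentration, pinned; Benchmarks: positive control ellipticine, 6 µM final; Buffer or medium: DMEM containing 5-aza-dC.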
esBAF inh: blocks esBAF chromatin remodeling in mouse ES cells; hit rate 2% among 350,000; AID 602393; Bmi1-luciferase knock-in reporter, 24 h; 100% = twice the neutral-well signal; reporter increase, % at 12.5 µM; in the data active = activation above about 40%; inconclusive = no clear call, values can overlap the other calls;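 note: 0% = median of the plate's neutral control wells and 100% = double that signal; a rise in the Bmi1 reporter signal indicates esBAF inhibition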
Wnt bcat act: activators of Wnt/beta-catenin signaling; activation, % at 9.35 µM; hit rate 1.2% among 300,000; Wnt/beta-catenin reporter cell assay, activator, plate reader; in the data active = activation above about 30%, passing the limit was not always enough; inconclusive = no clear call, values can overlap the other calls;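 note: 0% = neutral control wells and 100% = positive control wells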
MITF act: increases MITF-driven TRPM1 promoter luciferase signal; SK-MEL-5 TRPM1-promoter luciferase, 24 h; % of positive control, neutral wells = 0; activation, % at 12.5 µM; hit rate 0.75% among 300,000;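 active = mean activation of at least 80% with every replicate also reaching 80%; inconclusive = mean reaches 80% but some replicate falls short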;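 note: 0% = neutral control wells and 100% = parthenolide positive control wells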
The depositor's hits bear a star; i = inactive; u = inconclusive; x = no result shown.

SMILES	Vif inh	XiGFP reactiv	esBAF inh	Wnt bcat act	MITF act
CC(C)(C)OC(=O)N/N=C\C=C\c1ccc2c(c1)OCO2	0.4	0.1	x	55.5*	119.0*
C[C@H]1CN([C@@H](C)CO)C(=O)c2cc(-c3cccnc3)cnc2O[C@H]1CN(C)C(=O)C1CC1	x	-0.3	0.2	x	x
CCCNC(=O)N1CCC2(CC1)CN(C(=O)CC1CC1)[C@@H](CO)c1c2c2ccc(OC)cc2n1C	x	0.0	x	x	x
CCN(CC)Cc1c(O)ccc2c(=O)c(-c3ccc(Cl)cc3)coc12	-5.1	0.0	12.7	1.4	25.9
O=C(/C=C\Nc1ccc(Cl)cn1)c1ccc(Br)cc1	-2.1	-0.2	x	35.6*	103.4*
COc1ccc(C(=O)Nc2nnc(-c3ccccc3)s2)cc1	3.1	0.0	46.6*	8.8	21.8
O=C(C[C@H]1C[C@H]2c3cc(NC(=O)c4ccc5c(c4)OCO5)ccc3O[C@H]2[C@@H](CO)O1)NCc1cc(F)ccc1F	x	0.0	4.1	x	x
COc1ccc(C2CC(c3ccc(F)cc3)=NN2c2ccccc2)cc1OC (centres undefined)	-3.4	-0.1	30.5	0.7	x
CC(=O)Nc1cc(C(=O)OCC(=O)c2ccc(C)cc2)ccc1C	-15.6	0.1	77.7*	u	63.8
COc1ccc(-c2oc3cc(OC(C)=O)cc(OC(C)=O)c3c(=O)c2OC)cc1	-6.1	0.0	22.9	1.0	11.3
OC(c1ccc(F)c(F)c1)c1nc(-c2cnc3ccccc3c2)cs1 (centres undefined)	2.0	0.4	51.3*	21.0	x
O=C(c1cc2cc3ccc(Cl)cc3nc2o1)N1CCCCCC1	0.4	x	31.8	x	101.9*
C[C@@H]1CCCCO[C@@H](CN(C)CC2CC2)[C@H](C)CN([C@@H](C)CO)C(=O)c2cc(NS(=O)(=O)c3ccccc3)ccc2O1	x	0.4	8.8	x	x
C/C(=N/NC(=O)c1ccco1)c1ccc(NC(=O)c2ccc(Br)o2)cc1	1.1	0.0	46.9*	17.2	70.7
Oc1ccccc1C=NNC(=S)Nc1ccc(F)cc1	-8.2	1.4	-0.7	11.9	-2.7
C[C@H](CO)N1C[C@H](C)[C@H](CN(C)C)Oc2cc(C#CC(C)(C)O)ccc2S1(=O)=O	x	0.1	-0.8	x	x
Cc1ccc(C(=O)NC2CCCC2)s1	10.3	0.0	x	0.2	11.8
O=C(Nc1ccc(NC(=O)c2ccco2)c(Cl)c1)c1ccccc1	0.8	-0.1	x	6.6	u
CC(=O)c1sc(Nc2ccccc2)nc1C	10.1	0.0	35.6	0.6	x
COc1cc2c3nnc(-c4ccc(F)cc4)c-3cn(Cc3ccc(C)cc3)c2cc1OC	14.7	98.0*	-5.3	-10.2	-84.1
C[C@@H]1CN([C@H](C)CO)C(=O)c2cccc(NS(=O)(=O)c3ccccc3)c2O[C@@H]1CN(C)S(=O)(=O)c1ccc(Cl)cc1	x	-1.2	6.0	x	x
COc1ccc2c3c(n(C)c2c1)[C@@H](CO)NCC31CCN(C(=O)c2ccc(F)cc2)CC1	x	0.1	x	x	x
CC(=O)Oc1ccc(N2C(=O)c3cccc4c([N+](=O)[O-])ccc(c34)C2=O)cc1	i	-0.1	-6.5	-6.7	x
COC(=O)c1cccc(C(=O)Nc2cnc3ccccc3c2)n1	-6.2	x	59.4*	x	18.3
COc1ccc2c3c(n(C)c2c1)[C@@H](CO)N(Cc1ccncc1)CC31CCN(C(=O)C2CCCC2)CC1	x	0.3	x	x	x
SMILES	Vif inh	XiGFP reactiv	esBAF inh	Wnt bcat act	MITF act
CCCNC(=O)N[C@@H]1CC[C@H](CC(=O)NCCc2ccccc2)O[C@@H]1CO	x	0.2	-1.7	x	x
Cc1nc2ccccc2n1CC(O)COc1ccccc1Cl (centres undefined)	-4.3	0.3	1.4	37.1*	-7.3
CC(C)(C)C1CCC(C(=O)Nc2nccs2)CC1 (centres undefined)	-10.5	0.1	52.8*	-0.4	x
COc1cc2c3nnc(-c4ccc(F)cc4)c-3cn(Cc3cccc(C)c3)c2cc1OC	x	82.2*	-4.8	-6.6	x
O=c1c2ccccc2oc2c1oc1ccccc12	2.4	0.0	54.2*	25.3	102.8*
COc1cc(C)ccc1OCCCOc1ccccc1Cl	30.0	x	71.2*	x	126.4*
COc1cc(C(=O)Nc2sc(C)c(C)c2C(=O)O)cc(OC)c1OC	-1.2	0.0	x	-2.2	-3.4
CCOC(=O)c1ccc2[nH]c(C)c(C)c2c1	-1.5	x	58.5*	x	36.4
C=CCNC(=S)NNc1nc2c(c(=O)[nH]1)C1(CCCC1)Cc1ccccc1-2	-0.1	0.0	x	51.9*	-0.3
CCC(CO)Oc1cc(NCc2ccccc2)c2ncn(C(C)C)c2c1 (centres undefined)	-1.2	0.1	60.3*	-2.6	-9.7
COc1cccc(OCc2cc(C(=O)NC(C)c3cnn(C)c3C)no2)c1 (centres undefined)	-4.1	0.0	43.8*	9.1	45.0
CCN1C(=O)CSC1=Nc1ccc(C(=O)O)cc1	0.0	0.1	1.4	0.2	-3.7
O=C(CSc1ncnc2ccccc12)N1CCNC1=O	-3.0	0.0	41.8*	14.2	24.9
Cc1cc(O)c(C(=O)/C=C/c2ccc(C(C)C)cc2)c(=O)o1	-2.8	0.1	24.0	39.3*	8.9
COc1ccc2c3c(n(C)c2c1)[C@H](CO)N(C(=O)Nc1ccc(F)cc1)CC31CN(S(=O)(=O)c2cccc(C)c2)C1	x	0.3	x	x	x
COc1ccc(CNC(=O)Cc2ccc(NC(=O)C3=C(C)OCCS3)cc2)cc1	6.1	0.2	7.6	9.9	7.7
COc1ccc(/C=C/C(=O)Oc2ccc(/C=N\NC(=O)c3ccc(F)cc3)cc2)cc1	2.2	0.0	x	0.6	5.9
CCOC(=O)CC1=NN(c2ccccc2)C(=O)C1	-5.7	0.1	x	-1.0	-3.5
Cc1ccc(/C=N/Nc2nc(Cl)c(Cl)cc2Cl)s1	x	x	60.5*	71.7*	20.5
O=[N+]([O-])c1ccccc1/C=N/N1CCN(c2ccccn2)CC1	6.9	x	60.0*	14.7	x
COc1ccc(-c2csc(N3CCOCC3)n2)cc1OC	5.4	x	58.4*	16.6	71.3
O=C(Nc1ccccc1C(=O)O)c1ccccc1	2.8	x	5.0	x	7.4
CC=Cc1ccc2n(c1=O)C[C@@H]1[C@@H](CO)[C@H](C(=O)NCc3ccccc3)[C@H]2N1C (mixture of isomers)	x	-0.1	1.1	x	x
N/C(=N\OC(=O)CCCOc1ccc(Cl)cc1Cl)c1ccncc1	-3.1	0.1	3.8	-0.9	-0.7
COc1ccc(CC(N)c2csc(NC(=O)c3cc(C(C)(C)C)oc3C)n2)cc1 (centres undefined)	-12.3	0.1	53.5*	-3.4	x
CCOC(=O)c1cnc(SCC(=O)c2ccc(C)cc2)nc1N	-3.4	x	0.5	0.5	0.5
